In the library only some 4.4% were active in any assay of this set; here they are far more common.
Calb FLC: C. albicans growth inhibition with fluconazole, primary screen, CaCi-2 strain, Alamar Blue fluorescence; actives 0.57% (n = 300,000); AID 1979, 2009; C. albicans CaCi-2 (fluconazole-resistant clinical isolate) + fluconazole, 48 h; growth inhibition, % (concentration not given with the values);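 active means growth inhibition above about 58% in most replicates, limit read from the data, passing the limit was not always enough; inconclusive means exactly half the replicates above a set limit; inactive means most replicates below a set limit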;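 further: all wells also contain fluconazole at 8 µg/ml as a sub-toxic cotreatment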
HIF activator: HIF pathway transcriptional activators, primary screen, cell-based, U2OS HRE-luciferase, luminescence. U2OS HRE-luciferase reporter; normalized: DMSO 0%, desferrioxamine 100%. activation, % at 7.5 µM (by protocol). actives 0.32% (n = 300,000). AID 1910, 2009;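 active means mean activation of at least 10% of the iron chelator positive control signal, with at least half of replicates also reaching 10%; inconclusive means mean and replicate majority disagree about reaching 10%; inactive means mean and most replicates under 10%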
HSF1 inh: HSF1 inhibitors in luciferase reporter cells, primary screen, cell-based, NIH3T3, luminescence; NIH3T3-HGL HSE-luciferase, MG132-induced, luminescence 8 h; hits give low values; activity change, negative = inhibition, % at 7.5 µM (by protocol); actives 0.77% (n = 300,000); AID 2098, 2009;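 active means more than half of replicate wells show activity change below -50%, luminescence cut by over half; inconclusive means some wells, but at most half, below -50%; inactive means no replicate well below -50%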;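 further: luciferase reports HSF-1 transcriptional activity via heat shock element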
HSF1 activator: HSF-1 activators, primary screen, NIH3T3-HGL cells, MG132 stress, luminescence, single point; NIH3T3-HGL HSF-1 luciferase reporter, 8 h; 100% = twice DMSO control signal; activation, % at 9 µM; actives 1.7% (n = 300,000); AID 504408, 2011;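 active means mean replicate activation of at least 50% with a set share of replicates each reaching 50%; inconclusive means only one of those two conditions met; inactive means mean below 50% and too few replicates reaching it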
T cruzi inh: inhibitors of intracellular T. cruzi growth, primary screen, luminescence, NIH3T3 host cells; T. cruzi beta-gal in NIH3T3, 90 h; inhibition, % (concentration not given with the values); actives 1.4% (n = 300,000); AID 1885, 2009;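 active means mean inhibition across valid replicates above about 55%, limit read from the data; inconclusive means mean below that limit but half or more replicates reach it; inactive means mean below it, under half of replicates reach it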;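 further: signal also drops with host cell toxicity which is not excluded here; higher percent means less beta-gal luminescence so fewer parasites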
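System – NIH/3T3 host cells with β-galactosidase reporter T. cruzi · Doses – single 50 nL compound addition per well in DMSO · Reagent – 5000 T. cruzi trypomastigotes/well · Medium – Low-serum DMEM with 2% FBS · Timing – ≥90 h infection period, 3 h prior cell attachment · Evaluation – parasite load inhibition, % · Technique – GalScreen luminescence, 60 min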
A number is an active result; 0 = inactive; ? = inconclusive.

SMILES	Calb FLC	HIF activator	HSF1 inh	HSF1 activator	T cruzi inh
CCCCCCCCNC(=O)/C(C#N)=C/c1ccc(SC)cc1	0	0	0	0	0
Cc1cc2c(ncn2C)c(NS(=O)(=O)c2ccccc2Cl)c1C	0	0	0	0	0
O=C(NCc1ccc(F)cc1)C1(c2cccs2)CCOCC1	0	0	0	0	0
Fc1ccc(NC(=S)Nc2nccs2)cc1	0	0	0	64	66
Cc1occc1-c1nnc(-c2cc([N+](=O)[O-])cc([N+](=O)[O-])c2)o1	0	0	0	0	66
O=C(Nc1ccc2c(c1)CCC2)c1cccc(OC(F)F)c1	0	0	0	81.9	0
O=C1CSCN1c1ccc(Cl)cc1	0	184	0	0	0
CSCCC(NS(=O)(=O)c1cccs1)C(=O)NCc1ccccc1 (stereo not drawn)	0	0	-52	0	0
COc1ccc(CCn2c(=N)c(C(=O)NCC3CCCO3)cc3c(=O)n4cccc(C)c4nc32)cc1 (stereo not drawn)	0	0	0	0	57.8
Cc1cccc2cc3c(N)c(C#N)sc3nc12	0	0	-54	0	0
Cc1cccc2c(N=Nc3ccccc3)c(O)[nH]c12	0	0	0	61.1	0
COc1ccc(F)cc1CSc1nnnn1-c1ccc(O)cc1	0	477	0	0	0
CC(=O)c1ccccc1NC(=O)COC(=O)CSCC(=O)Nc1cc(C)on1	0	0	0	0	0
CC(=O)c1cccc(NC(=O)c2ccc3ccccc3c2)c1	0	0	0	55	0
Cc1ccc(NC(=O)c2cccc(OC(F)F)c2)c(OC(F)F)c1	0	0	0	0	0
Cc1ccc(C(=O)NCCN2CCN(C(=O)c3ccc(C)c(C)c3)CC2)cc1C	0	0	0	0	0
Cc1ccccc1CNC(=O)c1ccccc1C	0	0	0	0	0
COc1cccc(C(=O)Nc2nnc(-c3cccs3)s2)c1	0	0	0	0	0
O=[N+]([O-])c1cccc(-c2nc(-c3ccncc3)no2)c1	0	0	0	0	0
O=C(CSc1ccc(-c2cccs2)nn1)c1cccs1	0	0	0	0	0
CC(Oc1ccc(Br)cc1)C(=O)N1CCC(C(N)=O)CC1 (stereo not drawn)	0	0	0	0	0
O=C(CNC(=S)N(CCCN1CCOCC1)Cc1cccs1)NCc1ccccc1Cl	0	0	-71	0	0
COC(=O)C1=C(C)N(CCCC(=O)O)C(=O)NC1c1ccc(Br)cc1 (stereo not drawn)	0	0	0	0	?
CCc1nn(CC(=O)NCc2ccccc2Cl)c(=O)c2cccn12	0	0	0	0	0
Cc1nc(-c2ccc(F)cc2)c(CC(=O)N2CCN(S(=O)(=O)c3cccc(Cl)c3)CC2)s1	0	0	0	0	0
SMILES	Calb FLC	HIF activator	HSF1 inh	HSF1 activator	T cruzi inh
COCCNc1c([N+](=O)[O-])c(=O)n(-c2ccccc2)c2ccccc12	0	0	0	69	0
COc1ccc(-c2nc3ccccc3n2OCC(=O)O)cc1	0	0	0	0	0
COc1ccc([C@@H]2C[C@@H](c3ccccc3)Oc3c(C)ccc(C(C)C)c32)cc1	0	0	-65.6	0	0
CCOC(=O)Cc1ccc(NCc2ccc(Cl)cc2)cc1	0	0	0	0	56
Clc1ccccc1/C=N/N1CCN(Cc2ccccc2)CC1	0	0	0	0	0
O=C(O)c1cc(Cl)c2ccccc2c1O	0	0	0	0	0
c1cc(CNC2C3CC4CC(C3)CC2C4)ccn1 (stereo not drawn)	0	0	0	0	0
Cc1ccc(NC(=O)/C=C/c2cccs2)c([N+](=O)[O-])c1	0	0	0	63	0
O=c1[nH]c(CSc2ncnc3sccc23)nc2ccccc12	0	0	0	56	0
Cn1nc(C(F)(F)F)c2cc(C(=O)Nc3ccc(C(F)(F)F)cc3)sc21	0	0	0	0	0

High-throughput results deposited in PubChem BioAssay by Broad Institute.
